Measurements as given in ChEMBL document CHEMBL1795211, “Evaluation of NTF1836 as an inhibitor of the mycothiol biosynthetic enzyme MshC in growing and non-replicating Mycobacterium tuberculosis” (Bioorg Med Chem, 2011).
In brackets after ≈: the same amount, converted by molar mass. Activity calls are given as the source filed them. No cut-off for these calls is given here.

What was measured:
[1] = biological target: T1, L-cysteine:1D-myo-inositol 2-amino-2-deoxy-alpha-D-glucopyranoside ligase (Mycobacterium tuberculosis, UniProt P9WJM9); experiment: Inhibition of Mycobacterium tuberculosis recombinant MshC assessed as production of Cys-GlcN-Ins from cysteine by HPLC based fluorescence assay
T1 sequence (P9WJM9 whole entry): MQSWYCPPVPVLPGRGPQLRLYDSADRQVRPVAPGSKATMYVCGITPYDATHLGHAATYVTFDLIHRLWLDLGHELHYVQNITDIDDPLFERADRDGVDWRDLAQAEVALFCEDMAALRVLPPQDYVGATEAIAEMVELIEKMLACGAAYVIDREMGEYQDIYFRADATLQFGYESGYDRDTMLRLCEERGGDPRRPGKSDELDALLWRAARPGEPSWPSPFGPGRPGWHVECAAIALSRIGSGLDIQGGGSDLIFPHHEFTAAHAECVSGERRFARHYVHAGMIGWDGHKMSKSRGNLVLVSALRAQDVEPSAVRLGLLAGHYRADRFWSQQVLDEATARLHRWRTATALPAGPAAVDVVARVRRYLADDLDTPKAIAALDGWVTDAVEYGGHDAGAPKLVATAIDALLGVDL

Vero = experiment: Cytotoxicity against african green monkey Vero cells assessed as cell viability after 48 hrs by neutral red assay; assay type: cell-based; conditions: chlorocebus sabaeus
[2] = Antimycobacterial activity against mid-log phase of Mycobacterium tuberculosis Erdman ATCC 35801 after 7 days by 96 well plate assay; assay type: functional, Mycobacterium tuberculosis str. Erdman; conditions: ATCC 35801, 168 h
[3] = test system: Mycobacterium tuberculosis str. Erdman; experiment: Antimycobacterial activity against mid-log phase of Mycobacterium tuberculosis Erdman ATCC 35801 assessed as growth inhibition after 7 days by 96 well plate assay; assay type: functional
[4] = Antimycobacterial activity against mid-log phase of Mycobacterium tuberculosis Erdman ATCC 35801 assessed as reduction of viability at 20 uM after 7 days by 96 well plate assay; assay type: functional, Mycobacterium tuberculosis str. Erdman
[5] = test system: Mycobacterium tuberculosis str. Erdman; experiment: Antimycobacterial activity against mid-log phase of Mycobacterium tuberculosis Erdman ATCC 35801 assessed as growth inhibition by measuring change on optical density at 600 nm at 30 to 50 uM after 7 days; assay type: functional
Outline: (§1)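 Mid-log Erdman in 7H9 + ADS adjusted to OD600 0.08; 8 mL aliquots with 10–75 µM compound (from DMSO stock) in vented flasks, 7 d at 37 °C; duplicates with DMSO-matched control; growth read as 7-day change in OD600.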

[6] = Antimycobacterial activity against mid-log phase of Mycobacterium tuberculosis Erdman ATCC 35801 assessed as reduction of viability at 50 to 75 uM after 7 days by 96 well plate assay relative to control; assay type: functional, Mycobacterium tuberculosis str. Erdman
[7] = biological target: T2, L-cysteine:1D-myo-inositol 2-amino-2-deoxy-alpha-D-glucopyranoside ligase (Mycobacterium tuberculosis) (UniProt P9WJM9); experiment: Inhibition of MshC in Mycobacterium tuberculosis Erdman ATCC 35801 assessed as reduction of Cys-GlcN-Ins accumulation at 10 to 80 uM after 7 days by HPLC based fluorescence assay; conditions: Mycobacterium tuberculosis str. Erdman
T2 sequence (whole entry): T1 sequence (P9WJM9 whole entry)

[8] = test system: Mycobacterium tuberculosis str. Erdman; experiment: Antimycobacterial activity against mid-log phase of Mycobacterium tuberculosis Erdman ATCC 35801 assessed as growth inhibition by measuring change on optical density at 600 nm after 7 days; assay type: functional; outline: as §1
[9] = Antimycobacterial activity against non-replicating Mycobacterium tuberculosis Erdman ATCC 35801 nutrient starvation model assessed as reduction viability at 90 uM after 15 days by 96 well plate assay; assay type: functional, Mycobacterium tuberculosis str. Erdman
Outline: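 Non-replicating Erdman from nutrient starvation in PBS + 0.05% Tween 80 for 6 weeks; compound dilutions then added and incubation continued 15 d; viable counts by plating serial dilutions on 7H9 agar with OADC; duplicate samples.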

[10] = test system: Mycobacterium tuberculosis; experiment: Antimycobacterial activity against mid-log phase of Mycobacterium tuberculosis CDC1551 isolated from patient after 7 days by 96 well plate assay; assay type: functional; conditions: CDC1551, 168 h

For `CC1CCCN(CCCNC(=O)c2ccc3c(c2)N(Cc2ccccc2F)C(=O)c2ccccc2S3(=O)=O)C1` (configuration not stated), the IC50 [1] was 800 µM.

`O=C(NCCCN1CCOCC1)c1ccc2c(c1)N(Cc1cccc(Cl)c1)C(=O)c1ccccc1S2(=O)=O` gave an IC50 [1] of 3000 µM.

Compound `O=C(NCCCN1CCCC1)c1ccc2c(c1)N(Cc1cccc(Cl)c1)C(=O)c1ccccc1[S+]2[O-]` (racemic) has a cytotoxic concentration (Vero) of 50 µM, an IC50 [1] of 100 µM and an MIC95 [2] of 55 µM (≈ 28.7 µg/mL).

For `O=C(NCCN1CCCCCC1)c1ccc2c(c1)N(Cc1cccc(Cl)c1)C(=O)c1ccccc1[S+]2[O-]` (racemic), the cytotoxic concentration (Vero) was 100 µM, the IC50 [1] was 100 µM and the MIC95 [2] was 28 µM (≈ 15 µg/mL).

For `O=C(NCCCN1CCOCC1)c1ccc2c(c1)N(Cc1cccc(Cl)c1)C(=O)c1ccccc1[S+]2[O-]` (racemic), the IC50 [1] was 500 µM.

With `CN(CCCNC(=O)c1ccc2c(c1)N(Cc1cccc(Cl)c1)C(=O)c1ccccc1[S+]2[O-])C1CCCCC1` (racemic) the “growth inhibition (GI)” value [3] was “Dose-dependent effect”, the cytotoxic concentration (Vero) was 50 µM and the Activity [4] was 50%. The growth inhibition (GI) [5] was 50%, the IC50 [1] was 85 µM and the MIC95 [2] was 28 µM (≈ 15.8 µg/mL). The Activity [6] was 97%, the inhibition [7] was “Active” and the “growth inhibition (GI)” value [8] was “Dose-dependent effect”. For the same compound, the Activity [9] was 99%.

`Cc1ccc(CN2C(=O)c3ccccc3S(=O)(=O)c3ccc(C(=O)NCCCN4CCOCC4)cc32)c(C)c1` gave an IC50 [1] greater than 3000 µM.

For `Cc1ccc(CN2C(=O)c3ccccc3[S+]([O-])c3ccc(C(=O)NCCCN(C)C4CCCCC4)cc32)c(C)c1` (racemic), the IC50 [1] was 2000 µM.

Work on `CC1CC(C)CN(CCCNC(=O)c2ccc3c(c2)N(Cc2cccc(Cl)c2)C(=O)c2ccccc2[S+]3[O-])C1` (racemic) yielded an IC50 [1] of 500 µM.

`CC1CC(C)CN(CCCNC(=O)c2ccc3c(c2)N(Cc2ccccc2F)C(=O)c2ccccc2[S+]3[O-])C1` (racemic) showed an IC50 [1] greater than 3000 µM.

In the case of `CN(CCCNC(=O)c1ccc2c(c1)N(Cc1ccc(Cl)cc1)C(=O)c1ccccc1S2(=O)=O)C1CCCCC1`, the IC50 [1] is reported as 330 µM.

With `CN(C)CCCNC(=O)c1ccc2c(c1)N(Cc1ccc(Cl)cc1)C(=O)c1ccccc1[S+]2[O-]` (racemic) the IC50 [1] was 340 µM.

Work on `CC1CCCN(CCCNC(=O)c2ccc3c(c2)N(Cc2cccc(Cl)c2)C(=O)c2ccccc2[S+]3[O-])C1` (racemic) yielded a cytotoxic concentration (Vero) of 100 µM and an MIC95 [2] of 55 µM (≈ 30.3 µg/mL).

`CN(CCCNC(=O)c1ccc2c(c1)N(Cc1ccccc1)C(=O)c1ccccc1S2(=O)=O)C1CCCCC1` showed an IC50 [1] of 500 µM.

With `O=C(NCCCSC1CCCCC1)c1ccc2c(c1)N(Cc1cccc(Cl)c1)C(=O)c1ccccc1[S+]2[O-]` (racemic) the IC50 [1] was no less than 1000 µM.

`CCCN(CCC)CCCNC(=O)c1ccc2c(c1)N(Cc1cccc(Cl)c1)C(=O)c1ccccc1[S+]2[O-]` (racemic) showed an IC50 [1] of 100 µM.

Compound `O=C(NCCCN1CCOCC1)c1ccc2c(c1)N(Cc1cccc(Cl)c1)C(=O)c1ccccc1S2` has an IC50 [1] of 800 µM.

For `CCN(CC)CCCNC(=O)c1ccc2c(c1)N(Cc1ccc(C)cc1C)C(=O)c1ccccc1[S+]2[O-]` (racemic), the IC50 [1] was greater than 3000 µM.

In the case of `Cc1ccc(CN2C(=O)c3ccccc3S(=O)(=O)c3ccc(C(=O)NCCCN4CCCC4)cc32)c(C)c1`, the IC50 [1] is reported as 1400 µM.

Work on `CCC1CCCCN1CCCNC(=O)c1ccc2c(c1)N(Cc1cccc(Cl)c1)C(=O)c1ccccc1[S+]2[O-]` (racemic) yielded a cytotoxic concentration (Vero) of 100 µM, an IC50 [1] of 80 µM and an MIC95 [2] of 55 µM (≈ 31 µg/mL). For the same compound, the MIC95 [10] was 32 µM (≈ 18.1 µg/mL).

Work on `O=C(NCCCN1CCCC1)c1ccc2c(c1)N(Cc1cccc(Cl)c1)C(=O)c1ccccc1S2` yielded a cytotoxic concentration (Vero) of 50 µM, an IC50 [1] of 130 µM and an MIC95 [2] of 55 µM (≈ 27.8 µg/mL).

`CO[C@H]1/C=C/O[C@@]2(C)Oc3c(C)c(O)c4c(O)c(c(/C=N/N5CCN(C)CC5)c(O)c4c3C2=O)NC(=O)/C(C)=C\C=C\[C@H](C)[C@H](O)[C@@H](C)[C@@H](O)[C@@H](C)[C@H](OC(C)=O)[C@@H]1C` [RIFAMPIN] gave an MIC95 [2] of 0.24 µM (≈ 0.198 µg/mL).

Work on `CCCCN(C)CCCNC(=O)c1ccc2c(c1)N(Cc1cccc(Cl)c1)C(=O)c1ccccc1[S+]2[O-]` (racemic) yielded an IC50 [1] of 110 µM.

For `CCN1C(=O)c2ccccc2[S+]([O-])c2ccc(C(=O)NCCCN3CCCCCC3)cc21` (racemic), the IC50 [1] was no less than 3000 µM.

Work on `CN(CCCNC(=O)c1ccc2c(c1)N(Cc1cccc(Cl)c1)C(=O)c1ccccc1S2)C1CCCCC1` yielded an IC50 [1] of 280 µM.

For `O=C(NCC1CCCN1)c1ccc2c(c1)N(Cc1cccc(Cl)c1)C(=O)c1ccccc1S2(=O)=O` (configuration not stated), the IC50 [1] was 2500 µM.

In the case of `CN(CCCNC(=O)c1ccc2c(c1)N(Cc1ccccc1)C(=O)c1ccccc1[S+]2[O-])C1CCCCC1` (racemic), the IC50 [1] is reported as 300 µM.

`CN(CCCNC(=O)c1ccc2c(c1)N(Cc1ccc(F)cc1)C(=O)c1ccccc1[S+]2[O-])C1CCCCC1` (racemic) showed an IC50 [1] greater than 3000 µM.
